CFTR F508del cor: F508del CFTR correction, initial screen, CFBE line, single point; AID 720511, 2013; CFBE cells, YFP halide quenching; stimulated with forskolin plus potentiator P3; % fluorescence drop versus neutral controls; activity (quench increase), % at 7.58 µM; actives 0.36% (n = 350,000);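 active means mean added fluorescence quench of at least 8% versus neutral control, with both replicates also reaching 8%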;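 further: cells transiently co-express mutant CFTR-F508del with the halide-sensitive YFP; corrector assay measuring rescue of mutant channel to the surface after 24 h compound exposure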
ERAP1 HTS inh: human ERAP1 aminopeptidase inhibitors, primary screen, biochemical, single point, plate reader; actives 0.15% (n = 340,000); inhibition, % at 10.7 µM; recombinant ERAP1, Leu-AMC fluorescence, 60 min; AID 652197, 2013; Endoplasmic reticulum aminopeptidase 1 (Homo sapiens), Q9NZ08;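 active means mean replicate inhibition of at least 30%, or all replicates individually reaching that 30% level; inactive means mean below 30% and not every replicate reaching it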;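 further: 0% = neutral control wells and 100% = L-leucinethiol positive control wells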
Target sequence (Q9NZ08 whole entry, looked up): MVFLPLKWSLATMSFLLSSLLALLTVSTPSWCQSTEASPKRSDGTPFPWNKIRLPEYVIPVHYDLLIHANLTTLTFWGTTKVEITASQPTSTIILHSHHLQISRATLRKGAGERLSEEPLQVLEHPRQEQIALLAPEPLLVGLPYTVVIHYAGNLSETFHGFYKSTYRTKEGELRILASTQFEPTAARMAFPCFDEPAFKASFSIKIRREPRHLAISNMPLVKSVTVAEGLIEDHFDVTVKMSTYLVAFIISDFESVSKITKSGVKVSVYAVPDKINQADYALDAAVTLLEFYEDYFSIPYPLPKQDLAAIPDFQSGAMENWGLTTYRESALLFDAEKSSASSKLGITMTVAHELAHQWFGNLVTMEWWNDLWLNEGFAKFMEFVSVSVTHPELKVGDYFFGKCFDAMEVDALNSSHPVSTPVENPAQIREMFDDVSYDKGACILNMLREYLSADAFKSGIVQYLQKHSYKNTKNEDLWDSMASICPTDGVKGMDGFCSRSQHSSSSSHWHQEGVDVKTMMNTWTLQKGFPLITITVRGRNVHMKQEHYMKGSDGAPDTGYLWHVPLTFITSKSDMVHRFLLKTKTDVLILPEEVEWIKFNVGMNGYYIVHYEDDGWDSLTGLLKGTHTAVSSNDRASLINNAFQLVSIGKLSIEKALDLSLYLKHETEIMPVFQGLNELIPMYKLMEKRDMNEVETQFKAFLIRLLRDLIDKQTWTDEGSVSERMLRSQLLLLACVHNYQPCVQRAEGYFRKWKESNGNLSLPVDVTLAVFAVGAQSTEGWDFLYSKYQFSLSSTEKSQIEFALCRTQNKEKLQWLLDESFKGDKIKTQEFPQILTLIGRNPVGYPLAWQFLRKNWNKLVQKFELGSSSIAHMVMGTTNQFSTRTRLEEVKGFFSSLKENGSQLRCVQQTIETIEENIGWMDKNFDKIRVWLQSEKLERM
FGF22 binding: binders of human FGF22 protein, primary screen, FGF22 synaptogenesis inhibitor project, biophysical, thermal shift, single point; Fibroblast growth factor 22 (Homo sapiens), Q9HCT0; recombinant FGF22 thermal shift, SYPRO orange fluorescence; percent of sucrose octasulfate shift, DMSO zero; activity (Tm shift, normalised), % at 9.99 µM; actives 1.5% (n = 340,000); AID 651658, 2012;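 active means mean Tm shift, scaled 0 neutral to 100 positive control, at about 1.3% or above, every replicate too, limit read from the data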
DENV2 CPE rescue: inhibitors of DENV2 cytopathic effect, primary screen, cell-based, plate reader, single concentration | DENV2-infected cells, cytopathic effect rescue | CPE inhibition, % at 9.99 µM | actives 1.7% (n = 350,000) | AID 651640, 2012; in the data active means CPE inhibition above about 20%, passing the limit was not always enough; tested in BHK-21 cells;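 further: 0% = median of neutral control wells and 100% = median of positive control wells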
E-selectin induc: E-selectin induction in HUVECs, primary screen, imaging, HUVEC, immunofluorescence imaging, single point; actives 0.37% (n = 260,000); normalized: neutral wells 0, TNF-alpha wells 100; P16581; activation, % at 7.58 µM;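 active means mean E-selectin-positive cell signal at least 10% of the positive control, reached in at least 60% of replicates, without over 20% cell loss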
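assay system = HUVEC, human umbilical vein endothelial cells | input = 3,000 HUVEC seeded per well | medium = EGM-2 growth medium on 0.1% gelatin-coated wells | dosing = one compound dose added by pin transfer | signal = immunofluorescence imaging | read-out basis = % PE-positive cells | control set = TNF-alpha, DMSO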
* marks the source's active call; other numbers are inactive results; u = inconclusive; x = no result given. In the library only some 3.7% were active in any assay of this set; here they are far more common.

SMILES | CFTR F508del cor | ERAP1 HTS inh | FGF22 binding | DENV2 CPE rescue | E-selectin induc
Cc1cc(OCC(=O)NC(Cc2c[nH]c3ccc(O)cc23)C(=O)O)c2c(C)c(C)c(=O)oc2c1 (configuration not stated) | 5 | 6 | 1 | 94* | x
CC(C)[C@H](NC(=O)c1cccs1)C(=O)N1CCC[C@H]1C(=O)NCc1ccccc1 | -3 | 2 | 0 | 26* | 2
COc1ccc(S(=O)(=O)NNC(=O)c2ccccc2-n2cccc2)cc1 | -2 | 4 | 43* | 2 | x
C[C@@H]1CCCCO[C@@H](CN(C)S(C)(=O)=O)[C@H](C)CN([C@@H](C)CO)C(=O)c2cc(NS(=O)(=O)c3ccc(Cl)cc3)ccc2O1 | 0 | -2 | 0 | 84* | 0
COC(=O)c1ccc(NC(=O)C2CCCN(S(=O)(=O)c3cnc[nH]3)C2)cc1 (configuration not stated) | -3 | -1 | 0 | 1 | x
CC(=O)Nc1ccc(-c2csc(NC(=O)CN3C(=O)NC4(CCCC4)C3=O)n2)cc1 | 8.1* | 1 | 0 | -3 | x
Cc1nn(-c2ccc3ccccc3c2)c(=O)c2ccccc12 | 0 | 1 | 44* | -2 | x
COC(=O)C[C@@H]1CC[C@H]2[C@@H](COc3ccc(NC(=O)c4cccc(F)c4)cc3C(=O)N2C)O1 | 1 | 2 | 0 | 1 | 0
Cc1oc2c(CN3CCCC3)c(O)ccc2c(=O)c1-c1ccc(Br)cc1 | -1 | -2 | 0 | 2 | x
C[C@@H]1CN([C@H](C)CO)C(=O)CCCn2nncc2CO[C@@H]1CN(C)Cc1ccc2c(c1)OCO2 | 0 | 2 | 1 | 6 | 1
CN(CC(=O)NCCc1ccc(S(N)(=O)=O)cc1)c1ccccc1 | 2 | 1 | 43* | -1 | x
Cc1ccc(C(=O)C2=C(O)C(=O)N(Cc3cccnc3)C2c2ccc(Cl)cc2)o1 (configuration not stated) | -2 | 3 | -1 | 13 | 0
CCOC(=O)[C@H](CCc1ccccc1)N[C@@H](C)C(=O)N1[C@H](C(=O)O)C[C@@H]2CCC[C@@H]21 | 12* | -2 | 0 | 3 | 1
Cc1ccc(S(=O)(=O)N(C)c2ccc(OCC(=O)Nc3ccc(S(C)(=O)=O)cc3)cc2)cc1 | 7 | 0 | 0 | 10 | 0
COc1ccc(N(C(=O)CCl)C(C(=O)NCCc2ccccc2)c2cccs2)cc1 (configuration not stated) | -5 | 3 | 43* | 2 | x
C=CCn1c(SCC(=O)Nc2cc(C)on2)nnc1C1COc2ccccc2O1 (configuration not stated) | -1 | 4 | 0 | -2 | 0
CN(C)CCCN(C(=O)c1ccco1)c1nc(-c2ccc(Cl)cc2)cs1 | 8.1* | 6 | 0 | -1 | 0
Cc1ccc(-c2cnc3c(c2)C(=O)N([C@H](C)CO)C[C@H](C)[C@@H](CN(C)C(=O)Cc2ccncc2)O3)cc1 | 1 | 0 | 0 | 27* | 0
C/C(=N\NC(=O)c1cc(-c2ccc(Br)s2)[nH]n1)c1ccncc1 | 1 | 3 | 0 | u | 0
Cc1ccccc1C(=O)N1CCC(C(=O)N(CC(C)C)c2c(N)n(CC(C)C)c(=O)[nH]c2=O)CC1 | 0 | 1 | 0 | -11 | x
C[C@H]1CN([C@@H](C)CO)C(=O)Cc2cc(NC(=O)c3ccncc3)ccc2O[C@@H]1CN(C)Cc1ccc(C(=O)Nc2ccccc2N)cc1 | -4 | 2 | 0 | -11 | -9
Cc1ccc(S(=O)(=O)N(C)C[C@H]2OCCCC[C@@H](C)Oc3ccc(NC(=O)Nc4ccc(C(F)(F)F)cc4)cc3C(=O)N([C@H](C)CO)C[C@@H]2C)cc1 | 3 | 1 | 0 | 67* | x
O=C(O)c1ccc(NS(=O)(=O)c2ccc(C(=O)Nc3ccccc3)cc2)cc1 | 1 | -1 | 0 | -6 | 0
COc1ccc(C(=O)NN(C)c2nc(C(F)(F)F)nc3ccccc23)cc1 | 2 | 4 | 0 | -10 | x
O=C(NNc1nc2c(F)cccc2s1)c1ccccc1 | -1 | 0 | 0 | -5 | 3
SMILES | CFTR F508del cor | ERAP1 HTS inh | FGF22 binding | DENV2 CPE rescue | E-selectin induc
CO[C@@H]1CN(C)C(=O)c2cc(NC(=O)C3CC3)ccc2OC[C@@H](C)N(C(=O)c2ccccc2)C[C@H]1C | -3 | 0 | 0 | 7 | 0
C[C@@H]1CN([C@H](C)CO)C(=O)Cc2cc(NC(=O)Cc3ccccc3)ccc2O[C@@H]1CN(C)C(=O)Nc1cccc2ccccc12 | 0 | x | x | x | -18
C[C@H](CO)N1C[C@H](C)[C@@H](CN(C)Cc2ccc(Cl)c(Cl)c2)OCc2cn(nn2)CCCC1=O | 1 | x | x | x | 0
O=C(C[C@@H]1CC[C@@H](NC(=O)Nc2ccccc2F)[C@@H](CO)O1)NCc1ccc(Cl)cc1 | 0 | 1 | 0 | -6 | 0
CCc1ccc([C@@H]2CC=C(C(=O)O)[C@H](c3ccc(C(C)(C)C)cc3)N2S(=O)(=O)c2ccc(C)cc2)cc1 | -6 | 5 | 41 | 48* | -1
COc1ccc([C@@H]2[C@@H]3C(=O)N(C(C)(C)C)C(=O)[C@@H]3[C@]3(Cc4ccccc4)C(=O)N(c4ccc(C(F)(F)F)cc4)C(=O)N23)cc1 | 9.0* | 2 | 0 | -3 | x
CN(C)CC(=O)N1[C@H](C#N)[C@H](c2ccc(C#CC3CCCC3)cc2)[C@H]1CO | 1 | 4 | 0 | 1 | 0
CN(C)CC(=O)N1[C@H](CO)[C@H](c2ccccc2)C12CN(C(=O)c1cccc(F)c1)C2 | 2 | -2 | x | -6 | 0
CN(C)C(CNC(=O)c1c(F)cccc1Cl)c1ccco1 (configuration not stated) | 2 | -5 | 42 | 21* | x
C[C@@H]1CCCCO[C@H](CN(C)Cc2ccc(C(F)(F)F)cc2)[C@@H](C)CN([C@@H](C)CO)C(=O)c2cc(NS(=O)(=O)c3ccccc3)ccc2O1 | 1 | -4 | x | 4 | 0
CCNC(=O)C[C@H]1CC[C@@H]2[C@@H](COc3ccc(NC(=O)c4ccccc4)cc3C(=O)N2C)O1 | 1 | -1 | 0 | u | 0
CCCC#Cc1ccc([C@@H]2[C@H](CO)N3CCCCN(CC4CCOCC4)C[C@@H]23)cc1 | 1 | 0 | 0 | 46* | 0
CN(C)CCN(Cc1cc2cc3c(cc2[nH]c1=O)OCO3)C(=S)NCc1ccco1 | 3 | -7 | 43* | 8 | 0

Source: PubChem (Broad Institute)
